# ChEMBL document CHEMBL1154135, “Macaflavanones A-G, prenylated flavanones from the leaves of Macaranga tanarius” (J Nat Prod, 2008)
# The source made the active and inactive calls. The rule behind the calls is not given here.
# Key:
# [1] = system: A549; test: Cytotoxicity against human A549 cells after 72 hrs by MTT assay; type: functional, cell-based; settings: for IC50: A549, 72 h
# In short: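 A549 cells exposed 72 h to samples added in 10% DMSO after a 24 h pre-culture at 37 °C, 5% CO2. MTT (0.5 mg/mL) in DMEM for 1.5 h, formazan dissolved in DMSO, absorbance at 540 nm minus 620 nm. % inhibition relative to untreated control gives IC50; etoposide positive control; means with SD from triplicate experiments.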
# [2] = system: KB; test: Cytotoxicity against human KB cells after 72 hrs by MTT assay; type: functional, cell-based
# In short: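 KB cells seeded at 3 × 10^3 cells/well in DMEM with 10% FBS, amphotericin B (0.5 µg/ml) and kanamycin sulfate (100 µg/mL), 37 °C, 5% CO2. After 24 h, samples in 10% DMSO added; incubated 72 h. MTT (0.5 mg/mL) added for 1.5 h, formazan dissolved in DMSO, absorbance at 540 nm minus 620 nm. % inhibition vs control; etoposide positive control; means with SD, triplicate.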
SMILES,Activity [1],Activity [2],IC50 [1],IC50 [2]
CC(C)=CCC[C@@]1(C)C=Cc2c([C@@H]3CC(=O)c4c(cc(O)c(CC=C(C)C)c4O)O3)ccc(O)c2O1,inactive,inactive,,
CC(C)=C/C=C/[C@@]1(C)CCc2c([C@@H]3CC(=O)c4c(cc(O)c(CC=C(C)C)c4O)O3)ccc(O)c2O1,inactive,inactive,,
CC(C)=CCC[C@@]1(C)CCc2c([C@@H]3CC(=O)c4c(cc(O)c(CC=C(C)C)c4O)O3)ccc(O)c2O1,inactive,inactive,,
CC(C)=CCC[C@]1(C)CCc2c([C@@H]3CC(=O)c4c(cc(O)c(CC=C(C)C)c4O)O3)ccc(O)c2O1 [MACAFLAVANONE G],,,13.4 µM,12.3 µM
CC(C)=C/C=C/[C@]1(C)CCc2c([C@@H]3CC(=O)c4c(cc(O)c(CC=C(C)C)c4O)O3)ccc(O)c2O1,inactive,inactive,,
CC(C)=CCC/C(C)=C/Cc1c([C@@H]2CC(=O)c3c(cc4c(c3O)CCC(C)(C)O4)O2)ccc(O)c1O,inactive,inactive,,
CC(C)=CCC/C(C)=C/Cc1c([C@@H]2CC(=O)c3c(cc4c(c3O)C=CC(C)(C)O4)O2)ccc(O)c1O,inactive,inactive,,
COc1cc([C@@H]2c3cc4c(cc3[C@@H](O[C@@H]3O[C@@H]5CO[C@@H](C)O[C@H]5[C@H](O)[C@H]3O)[C@H]3COC(=O)[C@H]23)OCO4)cc(OC)c1O [ETOPOSIDE],,,8.37 µM,1.25 µM
